The structures appear in SMILES notation.

What is called Kd is the free concentration of one partner at which half of the binding sites on the other are occupied at equilibrium, for simple one-to-one binding. Lower therefore signals higher affinity.

Peptidyl-prolyl cis-trans isomerase A, sequence (P62937 whole entry): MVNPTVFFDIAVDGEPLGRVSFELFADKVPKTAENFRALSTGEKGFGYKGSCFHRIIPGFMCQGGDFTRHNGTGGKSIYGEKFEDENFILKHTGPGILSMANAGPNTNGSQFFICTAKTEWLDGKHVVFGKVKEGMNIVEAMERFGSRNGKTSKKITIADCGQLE

This assay has as its target Peptidyl-prolyl cis-trans isomerase A (Homo sapiens, UniProt P62937). Nature of the assay: Binding affinity towards cyclophilin A by fluorescence. In outline:
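Recombinant human cyclophilin A, expressed in E. coli with IPTG induction and partially purified by ammonium sulfate fractionation and DEAE-Sepharose. Intrinsic Trp fluorescence enhancement measured at room temperature in 50 mM Tris-HCl pH 7.6, 0.1 M NaCl. Kd from nonlinear least-squares fit to a quadratic binding equation.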
`COC(=O)[C@]12CCCN1C(=O)[C@](Cc1ccc3ccccc3c1)(NC(=O)OCc1ccccc1)CC2`: binding was characterised by a dissociation constant (Kd) of 4.7 µM. `COC(=O)[C@]12CCCN1C[C@@H](NC(=O)OC(C)(C)C)CC2` returned a Kd of more than 200 µM.

`COC(=O)[C@]12CCCN1C(=O)[C@](Cc1ccc3ccccc3c1)(NC(C)=O)CC2` had a Kd of 1.5 µM.

On to `COC(=O)[C@]12CCCN1C(=O)[C@@H](NC(=O)OC(C)(C)C)CC2`, for which the Kd is more than 200 µM. Compound `COC(=O)[C@]12CCCN1C(=O)[C@](Cc1ccc3ccccc3c1)(NC(=O)OC(C)(C)C)CC2` registered a Kd of 17 µM. The result for `COC(=O)[C@]12CCCN1C(=O)[C@](Cc1ccccc1)(NC(=O)OCc1ccccc1)CC2` reads 124 µM; that for `COC(=O)[C@]12CCCN1C[C@H](NC(=O)OC(C)(C)C)CC2`, more than 200 µM. In the case of `COC(=O)[C@]12CCCN1C(=O)[C@H](NC(=O)OCc1ccccc1)CC2` it was more than 200 µM; in that of `COC(=O)[C@]12CCCN1C(=O)[C@H](NC(=O)OC(C)(C)C)CC2`, more than 200 µM; in that of `COC(=O)[C@]12CCCN1C(=O)[C@](Cc1ccccc1)(NC(=O)OC(C)(C)C)CC2`, 140 µM. With `COC(=O)[C@]12CCCN1C[C@](Cc1ccc3ccccc3c1)(NC(=O)OC(C)(C)C)CC2`, the affinity, expressed as Kd, was 77 µM.

Source of the values: ChEMBL document CHEMBL1134550, “Structure-activity studies of ground- and transition-state analogue inhibitors of cyclophilin” (J Med Chem, 2001).
